Test results from ChEMBL document CHEMBL1124291, “New actinomycin D analogues as superior chemotherapeutic agents against primary and advanced colon tumors and colon xenografts in nude mice” (J Med Chem, 1988).

Assays:
[1] = test system: P388; experiment: 50% inhibition of incorporation precursor [14C]uridine into RNA P388 cell lines; type: functional, cell-based; settings: Mus musculus
[2] = organism: Rattus norvegicus; experiment: Percent of the tissue bound conjugates isolated from incubation mixture containing rat microsomes; type: functional
Summary of the method: (§1)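 Tritiated analogues were incubated with two systems. (T) sonicated P388 cell homogenates, 37 °C for 16 h. (M) liver microsomes from phenobarbital-induced rats, 6 h with an NADPH-generating system (glucose-6-phosphate dehydrogenase plus glucose 6-phosphate). Metabolites and water-soluble conjugates were isolated, separated by HPLC and expressed as percentages.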

[3] = test system: MC-38; experiment: Mean survival time of treated / untreated group x100. (number of over 100-day survivors/number of total mice in the group) at a dose 0.60 mg/kg; type: functional, Mus musculus; settings: dose 0.6 mg/kg
Summary of the method: (§2)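 CDF1 mice were implanted sc on day 0 with colon 38 adenocarcinoma fragments (70 mg) and given iv drug on days 1, 5 and 9. %T/C = median survival of treated / untreated × 100. Number of mice surviving over 100 days / group total is given in parentheses.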

[4] = test system: MC-38; experiment: Activity against advanced carcinoma C38 tumor in CDF1 mice at dose 1.20 mg/kg measured as % inhibition of tumor; type: functional; settings: Mus musculus
[5] = test system: B16; experiment: In vivo antitumor activity against B16 melanoma cells at dose 300 ug/Kg /inj measured as Mean survival time (MST); type: functional, Mus musculus
Summary of the method: (§3)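 BDF1 mice in groups of nine were implanted ip on day 0 with 0.2 mL of 1:5 (w/v) B16 melanoma brei; drugs were given ip. Survival is reported as median survival time in days with range, and as %ILS, with survivors counted on day 65 out of total injected.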

[6] = test system: MC-38; experiment: Mean survival time of treated / untreated group x100. (number of over 100-day survivors/number of total mice in the group) at a dose 0.30 mg/kg; type: functional, Mus musculus; settings: dose 0.3 mg/kg; summary of the method: as §2
[7] = organism: Rattus norvegicus; experiment: DNA-cleaving ability expressed as % of closed circular pBR322 DNA cleaved at 100 uM conc 100 uM; type: functional
Summary of the method: (§4)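 pBR322 DNA (200 μM nucleotides) in 10 mM Tris·HCl pH 7.8 and 50 mM NaCl, with 4 mM Na₂S₂O₄ and 100 μM FeCl₂. Incubated with drug for 1 h at 20 °C, kept air-saturated. Supercoiled and open-circular forms were separated by agarose gel electrophoresis, stained with ethidium bromide and quantitated by densitometry. % cleaved was calculated from the open- and closed-circular amounts.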

[8] = test system: MC-38; experiment: Activity against advanced carcinoma C38 tumor in CDF1 Mice at dose 0.30 mg/kg measured as % inhibition of tumor; type: functional; settings: Mus musculus
[9] = test system: MC-38; experiment: Activity against advanced carcinoma C38 tumor in CDF1 Mice at dose 0.60 mg/kg measured as % inhibition of tumor; type: functional; settings: Mus musculus
[10] = organism: Rattus norvegicus; experiment: The formation of adrenochrome from epinephrine in the presence of SOD(super oxide dismutase); + denotes ' Inhibited'; type: functional
Summary of the method: (§5)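 Drug-stimulated superoxide generation with rat liver microsomal enzymes and NADPH as cofactor. NADPH oxidation was read at 340 nm. Adrenochrome formed from epinephrine was read at 480 nm, with or without superoxide dismutase. % stimulation = [(drug-stimulated rate − basal rate)/basal rate] × 100. Values are mean ± standard error of triplicate analyses.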

[11] = test system: HT-29; experiment: 50% inhibition of incorporationf precursor [3H]thymidine into DNA HT-29 cell lines; type: functional, cell-based; settings: Homo sapiens, HT-29, 2 h
Summary of the method: (§6)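 HT-29 colon carcinoma monolayers, 10^4 cells per well, five wells per concentration. Drug exposure lasted 2 h, with [³H]thymidine and [2-¹⁴C]uridine (0.5 μCi each) added for the last hour. Cells were washed, trypsinized, counted and precipitated onto glass-fiber filters with 10% TCA. Acid-precipitable radioactivity was measured. IC50 is the concentration inhibiting 50% of incorporation; data are averages of replicate experiments.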

[12] = organism: Rattus norvegicus; experiment: Percent of the protein conjugates isolated from incubation mixture containing tumor cell homogenate(T); type: functional; summary of the method: as §1
[13] = test system: MC-38; experiment: Mean survival time of treated / untreated group x100. (number of over 100-day survivors/number of total mice in the group) at a dose 1.20 mg/kg; type: functional, Mus musculus; settings: dose 1.2 mg/kg; summary of the method: as §2
[14] = test system: MC-38; experiment: Number of toxic deaths/number of mice in a group of non tumored mice treated in parallel with the tumor-bearing mice and observed for 100 days at a dose of 0.60 mg/ kg; value given as 0/9; type: functional, Mus musculus
Summary of the method: (§7)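 Non-tumored CDF1 mice were treated in parallel with colon 38 tumor-bearing mice: iv injections on days 1, 5 and 9, groups of nine. Deaths were counted over 100 days of observation and reported as toxic deaths / mice in group.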

[15] = test system: B16; experiment: In vivo antitumor activity against B16 melanoma cells at a optimal dose measured as %ILS (%increase life span); type: functional, Mus musculus; summary of the method: as §3
[16] = test system: HT-29; experiment: 50% inhibition of incorporationf precursor [3H]thymidine into RNA HT-29 cell lines; type: functional, cell-based; settings: Homo sapiens, HT-29, 2 h; in the assay text read “[14C]uridine” for “[3H]thymidine”; summary of the method: as §6
[17] = test system: MC-38; experiment: Number of toxic deaths/number of mice in a group of non tumored mice treated in parallel with the tumor-bearing mice and observed for 100 days at a dose of 1.20 mg/ Kg; value given as 4/9; type: toxicity; settings: mouse, in vivo, 1.2 mg/kg, 2400 h; summary of the method: as §7
[18] = organism: Rattus norvegicus; experiment: Percent of the uncoverted isolated from incubation mixture containing trat microsomes,; type: functional; summary of the method: as §1
[19] = test system: P388 (Mus musculus); experiment: Percent of the unidentified metabolites isolated from incubation mixture containing tumor cell homogenate(T)
[20] = DNA-cleaving ability expressed as % of closed circular pBR322 DNA cleaved at 10 uM conc 10 uM
[21] = test system: MC-38; experiment: Number of toxic deaths/number of mice in a group of non tumored mice treated in parallel with the tumor-bearing mice and observed for 100 days at a dose of 0.30 mg/ kg; value given as 0/9; type: functional, Mus musculus; summary of the method: as §7
[22] = test system: P388 (Mus musculus); experiment: Percent of the tissue bound conjugates isolated from incubation mixture containing tumor cell homogenate(T)
[23] = organism: Rattus norvegicus; experiment: Percent of the unidentified metabolites isolated from incubation mixture containing rat micro somes; type: functional; summary of the method: as §1
[24] = organism: Rattus norvegicus; experiment: Percent of the protein conjugates isolated from incubation mixture containing rat micro somes; type: functional; summary of the method: as §1
[25] = test system: P388; experiment: Antitumor activity in P388/ADR (adriamycin resistant), in male BDF1 mice measured as optimal dose
[26] = test system: P388; experiment: Antitumor activity in P388/S(AMD sensitive) in male BDF1 mice measured as optimal dose at dose 0.3-1.8 mg/kg
[27] = organism: Rattus norvegicus; experiment: DNA-cleaving ability expressed as % of closed circular pBR322 DNA cleaved […] conc 50 uM; type: functional; summary of the method: as §4
[28] = organism: Rattus norvegicus; experiment: The formation of adrenochrome from epinephrine in the absence of SOD(super oxide dismutase); type: functional; summary of the method: as §5
[29] = test system: P388; experiment: 50% inhibition of incorporation of precursor [3H]thymidine into DNA P388 cell lines; type: functional, cell-based; settings: Mus musculus, P388, 2 h
[30] = test system: P388 (Mus musculus); experiment: Percent of the uncoverted isolated from incubation mixture containing tumor cell homogenate(T)
[31] = organism: Rattus norvegicus; experiment: Stimulation of NADPH oxidation in the presence of rat liver microsomes; type: functional; summary of the method: as §5
[32] = test system: pBR322 plasmid DNA; experiment: DNA-cleaving ability expressed as % of closed circular pBR322 DNA cleaved […]
[33] = organism: Rattus norvegicus; experiment: Percent of the SAD glucuronide and/or sulfate isolated from incubation mixture containing tumor cell homogenate(T) after 8.0, 10.5 min.; type: functional; summary of the method: as §1

For Cc1c2oc3c(C)c(O)c(N)c(C(=O)N[C@@H]4C(=O)N[C@H](C(C)C)C(=O)N5CCC[C@H]5C(=O)N(C)CC(=O)N(C)[C@@H](C(C)C)C(=O)O[C@@H]4C)c3nc-2c(C(=O)N[C@@H]2C(=O)N[C@H](C(C)C)C(=O)N3CCC[C@H]3C(=O)N(C)CC(=O)N(C)[C@@H](C(C)C)C(=O)O[C@@H]2C)c(N)c1=O, the IC50 [1] was 15 nM, the Activity [2] was 15% and the T/C [3] was 278%. The inhibition in vivo at 1.2 mg/kg [4] was 99%, the MST [5] was 57 and the T/C [6] was 278%. For the same compound, the Activity [7] was 65%, the inhibition in vivo at 0.3 mg/kg [8] was 95% and the inhibition in vivo at 0.6 mg/kg [9] was 97%. The Adrenochrome formation [10] was “Inhibited”, the IC50 [11] was 70 nM and the Activity [12] was 5.5%. For the same compound, the T/C [13] was 211%, the Toxic deaths [14] was 0 and the ILS [15] was 96%. It also gave an IC50 [16] of 55 nM, a Toxic deaths [17] of 4 and an Activity [18] of 50%. It also gave an Activity [19] of 10%, an Activity [20] of 35% and a Toxic deaths [21] of 0. The Activity [22] was 7.5%, the Activity [23] was 15% and the Activity [24] was 20%. For the same compound, the optimal dose [25] was 1.2 mg/kg, the optimal dose [26] was 0.6 mg/kg and the Activity [27] was 50%. For the same compound, the Adrenochrome formation [28] was 19.3 nM min-1 (mg of protein)-1, the IC50 [29] was 12 nM and the Activity [30] was 30%. The NADPH oxidation (nM min-1 (mg of protein)-1) [31] was 64.3, the Activity [32] was 50% and the Activity [33] was 47%.

With BLEOMYCIN the Activity [7] was greater than 85% and the Activity [27] was 75%.
